Data taken from ChEMBL document CHEMBL1152473, “Synthesis, characterization and antibacterial activity of some triazole Mannich bases carrying diphenylsulfone moieties” (2009).
≈ marks a conversion by molar mass, not a printed value. Calls of active or inactive are those of the source. The rule behind the calls is not given here.

Experiments:
Assay type in all cases: functional
Acinetobacter baumannii = test: Antibacterial activity against Acinetobacter baumannii ATCC 19606 after 18 to 24 hrs by liquid broth method; details: ATCC 19606 = CIP 70.34 = JCM 6841
How it was run: (§1)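 Serial two-fold dilution in liquid broth in 96-well plates. Compounds were added from DMSO stock solutions to give final levels of 1024, 512, 256, 128, 64, 32, 16, 8, 4 and 2 (unit as printed unclear). Plates were incubated at 37 °C for 18–24 h.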

Enterococcus faecalis = test: Antibacterial activity against Enterococcus faecalis ATCC 19433 after 18 to 24 hrs by liquid broth method; how it was run: as §1
Pseudomonas aeruginosa = test: Antibacterial activity against Pseudomonas aeruginosa ATCC 9027 after 18 to 24 hrs by liquid broth method; how it was run: as §1
Staphylococcus aureus = test: Antibacterial activity against Staphylococcus aureus ATCC 12600 after 18 to 24 hrs by liquid broth method; how it was run: as §1
Citrobacter freundii = test: Antibacterial activity against Citrobacter freundii ATCC 8090 after 18 to 24 hrs by liquid broth method; how it was run: as §1
Bacillus subtilis = test: Antibacterial activity against Bacillus subtilis ATCC 6633 after 18 to 24 hrs by liquid broth method; how it was run: as §1
[1] = test system: Staphylococcus epidermidis; test: Antibacterial activity against Staphylococcus epidermidis ATCC 14990 after 18 to 24 hrs by liquid broth method; how it was run: as §1

SMILES	MIC (Acinetobacter baumannii)	MIC (Enterococcus faecalis)	MIC (Pseudomonas aeruginosa)	MIC (Staphylococcus aureus)	MIC (Citrobacter freundii)	MIC (Bacillus subtilis)	MIC [1]
CCCn1c(S)nnc1-c1ccc(S(=O)(=O)c2ccc(Cl)cc2)cc1	> 1020 µg/mL	> 1020 µg/mL	inactive	512 µg/mL (≈ 1300 µM)	512 µg/mL (≈ 1300 µM)	1020 µg/mL (≈ 2600 µM)	inactive
CCCn1c(S)nnc1-c1ccc(S(=O)(=O)c2ccc(Br)cc2)cc1	1020 µg/mL (≈ 2340 µM)	> 1020 µg/mL	inactive	256 µg/mL (≈ 584 µM)	256 µg/mL (≈ 584 µM)	1020 µg/mL (≈ 2340 µM)	inactive
O=S(=O)(c1ccccc1)c1ccc(-c2nn(CN3CCOCC3)c(=S)n2/N=C/c2ccccc2)cc1	> 1020 µg/mL	1020 µg/mL (≈ 1970 µM)	> 1020 µg/mL	512 µg/mL (≈ 985 µM)	> 1020 µg/mL	512 µg/mL (≈ 985 µM)	inactive
O=C(N[C@H](CO)[C@H](O)c1ccc([N+](=O)[O-])cc1)C(Cl)Cl [CHLORAMPHENICOL]	128 µg/mL (≈ 396 µM)	64 µg/mL (≈ 198 µM)	64 µg/mL (≈ 198 µM)	64 µg/mL (≈ 198 µM)	128 µg/mL (≈ 396 µM)	64 µg/mL (≈ 198 µM)	64 µg/mL (≈ 198 µM)
CCCn1c(S)nnc1-c1ccc(S(=O)(=O)c2ccccc2)cc1	> 1020 µg/mL	> 1020 µg/mL	> 1020 µg/mL	> 1020 µg/mL	> 1020 µg/mL	> 1020 µg/mL	> 1020 µg/mL
CCCn1c(-c2ccc(S(=O)(=O)c3ccc(Br)cc3)cc2)nn(CN2CCOCC2)c1=S	> 1020 µg/mL	512 µg/mL (≈ 953 µM)	> 1020 µg/mL	inactive	256 µg/mL (≈ 476 µM)	> 1020 µg/mL	inactive
COc1ccccc1/C=N/n1c(-c2ccc(S(=O)(=O)c3ccccc3)cc2)n[nH]c1=S	256 µg/mL (≈ 568 µM)	inactive	512 µg/mL (≈ 1140 µM)	128 µg/mL (≈ 284 µM)	inactive	128 µg/mL (≈ 284 µM)	inactive
O=S(=O)(c1ccccc1)c1ccc(-c2n[nH]c(=S)n2/N=C/c2ccccc2)cc1	> 1020 µg/mL	inactive	1020 µg/mL (≈ 2440 µM)	512 µg/mL (≈ 1220 µM)	inactive	inactive	> 1020 µg/mL

Further lines, results first:

MIC (Acinetobacter baumannii)	MIC (Enterococcus faecalis)	MIC (Pseudomonas aeruginosa)	MIC (Staphylococcus aureus)	MIC (Citrobacter freundii)	MIC (Bacillus subtilis)	MIC [1]	SMILES
> 1020 µg/mL	1020 µg/mL (≈ 2230 µM)	> 1020 µg/mL	inactive	512 µg/mL (≈ 1120 µM)	> 1020 µg/mL	> 1020 µg/mL	CCCn1c(-c2ccc(S(=O)(=O)c3ccccc3)cc2)nn(CN2CCOCC2)c1=S
512 µg/mL (≈ 1540 µM)	> 1020 µg/mL	> 1020 µg/mL	512 µg/mL (≈ 1540 µM)	> 1020 µg/mL	1020 µg/mL (≈ 3080 µM)	128 µg/mL (≈ 385 µM)	Nn1c(-c2ccc(S(=O)(=O)c3ccccc3)cc2)n[nH]c1=S
512 µg/mL (≈ 1000 µM)	512 µg/mL (≈ 1000 µM)	512 µg/mL (≈ 1000 µM)	512 µg/mL (≈ 1000 µM)	> 1020 µg/mL	1020 µg/mL (≈ 2010 µM)	inactive	O=S(=O)(c1ccccc1)c1ccc(-c2nn(CN3CCOCC3)c(=S)n2/N=C/c2ccco2)cc1
128 µg/mL (≈ 312 µM)	inactive	256 µg/mL (≈ 624 µM)	512 µg/mL (≈ 1250 µM)	inactive	inactive	inactive	O=S(=O)(c1ccccc1)c1ccc(-c2n[nH]c(=S)n2/N=C/c2ccco2)cc1
512 µg/mL (≈ 907 µM)	1020 µg/mL (≈ 1810 µM)	1020 µg/mL (≈ 1810 µM)	512 µg/mL (≈ 907 µM)	inactive	1020 µg/mL (≈ 1810 µM)	inactive	O=[N+]([O-])c1cccc(/C=N/n2c(-c3ccc(S(=O)(=O)c4ccccc4)cc3)nn(CN3CCOCC3)c2=S)c1
1020 µg/mL (≈ 1820 µM)	> 1020 µg/mL	> 1020 µg/mL	1020 µg/mL (≈ 1820 µM)	inactive	512 µg/mL (≈ 910 µM)	inactive	CN(C)c1ccc(/C=N/n2c(-c3ccc(S(=O)(=O)c4ccccc4)cc3)nn(CN3CCOCC3)c2=S)cc1
512 µg/mL (≈ 1130 µM)	inactive	512 µg/mL (≈ 1130 µM)	1020 µg/mL (≈ 2250 µM)	inactive	inactive	1020 µg/mL (≈ 2250 µM)	O=S(=O)(c1ccc(Cl)cc1)c1ccc(-c2n[nH]c(=S)n2/N=C/c2ccccc2)cc1
1020 µg/mL (≈ 1850 µM)	512 µg/mL (≈ 924 µM)	1020 µg/mL (≈ 1850 µM)	1020 µg/mL (≈ 1850 µM)	inactive	inactive	inactive	O=S(=O)(c1ccc(Cl)cc1)c1ccc(-c2nn(CN3CCOCC3)c(=S)n2/N=C/c2ccccc2)cc1
512 µg/mL (≈ 1100 µM)	inactive	> 1020 µg/mL	1020 µg/mL (≈ 2210 µM)	inactive	64 µg/mL (≈ 138 µM)	inactive	CN(C)c1ccc(/C=N/n2c(-c3ccc(S(=O)(=O)c4ccccc4)cc3)n[nH]c2=S)cc1
> 1020 µg/mL	1020 µg/mL (≈ 2080 µM)	> 1020 µg/mL	inactive	256 µg/mL (≈ 519 µM)	> 1020 µg/mL	inactive	CCCn1c(-c2ccc(S(=O)(=O)c3ccc(Cl)cc3)cc2)nn(CN2CCOCC2)c1=S
1020 µg/mL (≈ 2200 µM)	inactive	512 µg/mL (≈ 1100 µM)	256 µg/mL (≈ 550 µM)	inactive	512 µg/mL (≈ 1100 µM)	inactive	O=[N+]([O-])c1cccc(/C=N/n2c(-c3ccc(S(=O)(=O)c4ccccc4)cc3)n[nH]c2=S)c1
512 µg/mL (≈ 931 µM)	> 1020 µg/mL	> 1020 µg/mL	512 µg/mL (≈ 931 µM)	inactive	512 µg/mL (≈ 931 µM)	inactive	COc1ccccc1/C=N/n1c(-c2ccc(S(=O)(=O)c3ccccc3)cc2)nn(CN2CCOCC2)c1=S
128 µg/mL (≈ 349 µM)	inactive	inactive	1020 µg/mL (≈ 2790 µM)	1020 µg/mL (≈ 2790 µM)	1020 µg/mL (≈ 2790 µM)	512 µg/mL (≈ 1400 µM)	Nn1c(-c2ccc(S(=O)(=O)c3ccc(Cl)cc3)cc2)n[nH]c1=S
